Bioassay records: PubChem BioAssay, The Scripps Research Institute Molecular Screening Center
TCR-CD3 inh: blocks the human TCR-CD3 interaction; inhibition, % at 9.4 µM; 0.37% of 360,000 active; TAMRA-labeled TCR probe fluorescence, biochemical; in the data active = inhibition above about 19%;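 also: recombinant mutant TCR 2C K166C tagged with TAMRA read by polarization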
ABHD4 inh: inhibits mouse alpha/beta hydrolase domain 4 | Q8VD66 | purified mABHD4, FP-Rh probe fluorescence polarization | inhibition, % at 8.92 µM | 0.54% of 370,000 active;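 active = inhibition exceeding the mean over every tested compound plus 3 SD, cut at about 30% in these data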
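Assay system: mouse ABHD4 enzyme, wild type / Also added: fluorescent activity-based probe FP-Rh / Doses: single nominal dose of 8.92 µM, 0.89% DMSO final / Timing: 45 min compound pre-incubation plus 60 min probe step, 25 °C / Signal: FP readout, ex 525 nm / em 598 nm / Control set: S159A mutant/DMSO as 100%, compound-well median as 0%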
SIAE inh: human SIAE inhibition, primary screen | AID 1053197 | inhibition, % at 9.66 µM | SIAE FP-Rh probe binding, fluorescence polarization | 0.69% of 370,000 active | Q9HAT2;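 active = inhibition above a cutoff: mean of compounds within the control limits plus 3 SD of those, cut at about 17% in these data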
HTRA1 inh: inhibitors of human serine peptidase HTRA1; recombinant HTRA1, FP-rhodamine activity-based probe, fluorescence polarization; inhibition, % at 5.96 µM; 0.5% of 340,000 active; AID 504803; in the data active = inhibition above about 36%
Target sequence (Q92743 whole entry, looked up): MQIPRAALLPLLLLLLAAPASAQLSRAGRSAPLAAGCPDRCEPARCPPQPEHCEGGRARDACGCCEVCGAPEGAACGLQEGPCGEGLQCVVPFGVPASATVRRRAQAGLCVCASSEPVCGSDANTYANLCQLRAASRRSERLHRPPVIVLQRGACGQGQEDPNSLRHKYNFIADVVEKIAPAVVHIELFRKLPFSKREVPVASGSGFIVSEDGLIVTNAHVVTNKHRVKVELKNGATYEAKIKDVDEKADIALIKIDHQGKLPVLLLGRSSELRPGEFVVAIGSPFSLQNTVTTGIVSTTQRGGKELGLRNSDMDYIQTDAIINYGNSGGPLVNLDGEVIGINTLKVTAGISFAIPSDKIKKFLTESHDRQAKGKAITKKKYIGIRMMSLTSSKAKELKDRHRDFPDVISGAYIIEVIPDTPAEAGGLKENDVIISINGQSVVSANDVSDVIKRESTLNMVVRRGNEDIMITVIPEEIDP
DAGLB inhibitor: blocks human DAGLB lipase activity; 0.059% of 340,000 active; HEK293T DAGLB membrane lysate, EnzChek fluorogenic substrate; Q8NCG7; AID 504411; inhibition, % at 5.17 µM; in the data active = inhibition above about 34%
SIAE confirm: human SIAE inhibition, confirmation. shares compounds with SIAE inh. SIAE FP-Rh activity-based probe, fluorescence polarization. inhibition, % at 9.66 µM. 13% of 2,300 active. AID 1117263;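 active = mean inhibition of the replicates above the hit cutoff set in the primary screen, cut at about 17% in these data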;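 also: inhibitors lower polarization as more probe stays unbound to SIAE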
Hits are given with their value; i = inactive; nt = no result given. Most compounds without a hit are left out; they make up all but 1.6% or so of the library.

SMILES	TCR-CD3 inh	ABHD4 inh	SIAE inh	HTRA1 inh	DAGLB inhibitor	SIAE confirm
O=C(N/N=C/c1c[nH]c2ccc(Br)cc12)c1ccn(Cc2ccc(Cl)cc2)n1	i	i	i	i	i	nt
NS(=O)(=O)c1cccc(NC(=O)CC2(CC(=O)O)CCCC2)c1	i	i	36.5	i	i	i
O=C(Nc1ccc(F)cc1Cl)C1CCCN1S(=O)(=O)c1cccc2cccnc12 (stereo not drawn)	nt	i	i	nt	nt	nt
O=C(Oc1cccc2c(O)cccc12)c1ccco1	i	i	17.8	i	i	i
COCCNC(=O)CC(c1ccccc1)c1ccccc1	i	i	i	i	i	nt
O=[N+]([O-])c1cccc(-c2csc(N/N=C/c3cccc(O)c3)n2)c1	i	i	27.1	i	i	i
C=C(C)c1cccc(C(C)(C)NC(=O)Nc2ccc(C(C)=O)cc2)c1	i	i	i	i	i	nt
COc1ccc2c(c1)c(/C=N/Nc1ccc(C(=O)O)cc1)c(C)n2C	i	i	i	i	i	nt
CCOC(=O)c1c(-c2ccccc2)csc1NC(=O)CCN1C(=O)c2ccccc2C1=O	i	i	i	i	i	nt
COC(=O)C1=C(O)/C(=C\c2ccc(CNS(=O)(=O)c3ccc(Cl)cc3)o2)N=C1C	i	i	21.6	i	i	i
Clc1ccc(Nc2nc(C3CC3)cs2)cc1	i	i	20.5	i	i	i
Cc1ccccc1OCC(=O)Nc1ccncc1	i	i	i	i	i	nt
COc1ccc2oc(=O)c(C(=O)NCc3ccc(F)cc3)cc2c1	i	i	62.2	i	i	i
CCN(CC)C(=O)CC[C@@H]1CC[C@]2(CCCN(C(=O)c3cccnc3)C2)O1	nt	i	i	nt	nt	nt
O=C(Cc1c[nH]c2ccccc12)Nc1ccc(Nc2cccnc2)c(-c2ccc(Oc3ccccc3)cc2)c1	i	i	18.0	nt	nt	i
N#CCCN(C(=O)COC(=O)CNS(=O)(=O)c1ccc2ccccc2c1)c1ccccc1	i	i	22.7	i	i	i
C/C(=C\C(=O)c1ccccc1)Nc1ccc(N2CCOCC2)cc1	i	i	18.0	i	i	i
C/C(=N\NC(=O)Cc1csc(N2CCOCC2)n1)c1ccccc1	i	i	20.8	i	i	i
CC(C)=CCc1cc(-c2oc3cc(O)cc(O)c3c(=O)c2O)ccc1O	i	i	22.6	i	i	i
Oc1c(Br)cc(Br)cc1C=Nc1cccc2ncccc12	i	i	21.9	i	i	i
Cc1c(NC(=S)NC(=O)c2cccc(Br)c2)c(=O)n(-c2ccccc2)n1C	i	i	17.1	i	i	i
FC(F)Oc1ccc(NC(=S)NNc2ccnc3cc(Cl)ccc23)cc1	i	i	35.5	i	i	i
Cc1ccccc1C(=O)Nc1ccccc1	i	i	i	i	i	nt
CC[C@@H](CCCc1ccc(F)cc1)CN(Cc1ccc(OC)cc1)S(=O)(=O)c1ccc(C)cc1	nt	i	i	nt	nt	nt
CC(Oc1cc2oc(=O)c3c(c2cc1Cl)CCC3)C(=O)N1C[C@H]2C[C@@H](C1)c1cccc(=O)n1C2 (stereo partly drawn)	i	i	17.9	i	i	i
SMILES	TCR-CD3 inh	ABHD4 inh	SIAE inh	HTRA1 inh	DAGLB inhibitor	SIAE confirm
COc1cccc(Nc2nc(CN)cs2)n1	i	i	22.1	nt	nt	i
CCOC(=O)[C@@]12CCC3=C1N(CCC3)C(=O)[C@H](CC(=O)N1CCCC1)C2	nt	i	i	nt	nt	nt
O=C(Cc1cn(Cc2ccccc2)c2ccccc12)Nc1ccc(Nc2cccnc2)c(Br)c1	i	i	17.8	nt	nt	i
O=C(CNS(=O)(=O)c1cccc(Br)c1)NCCCc1ccccc1	i	i	20.4	i	i	i
O=[N+]([O-])c1ccc(N/N=C/c2ccccc2O)cc1	i	i	40.2	i	i	i
CC(C)Oc1cccc(-c2csc(N3CCC(C(N)=O)CC3)n2)c1	nt	i	i	nt	nt	nt
CC(Sc1nnc(Nc2ccccc2)s1)C(=O)Nc1nc(-c2ccccc2)cs1 (stereo not drawn)	i	i	22.1	i	i	i
CN(C(=O)CNC(=O)c1ccccc1OCC(=O)Nc1ccc(I)cc1)c1ccccc1	nt	i	i	nt	nt	nt
COc1ccc(NC(=S)NNC(=O)c2cccs2)cc1	i	i	17.8	i	i	i
O=C(COC(=O)c1cc(Cl)ccc1O)NCCC1=CCCCC1	i	i	17.4	i	i	i
Cc1ccc(S(=O)(=O)N(C)c2ccccc2C(=O)N2CCCC2)cc1	i	i	17.2	i	i	i
C/C(CC(=O)Nc1ccccn1)=N\NC(=O)c1ccc2ccccc2c1	i	i	i	i	i	nt
COC(=O)c1ccccc1NC(=O)/C=N/O	i	i	i	i	i	nt
COC(=O)[C@H](C(C)C)N1Cc2nnn(Cc3ccc(C)cc3)c2-c2ccccc2S1(=O)=O	nt	i	i	nt	nt	nt
CN(C)c1ccc(NC(=O)C2C3C=CC(C3)C2C(=O)O)cc1 (stereo not drawn)	32.7	34.5	23.3	i	i	i
COc1ccc(-n2nnc3c(=O)n(CC(=O)Nc4cc(C)on4)cnc32)cc1OC	i	i	23.8	i	i	i
O=C(/C=N/O)Nc1ccc2sc3ccccc3c2c1	i	i	61.4	i	i	49.6
CCN(CC)c1ccc(/C=N/NC(=O)c2nnn(-c3nonc3N)c2-c2ccc(C)cc2)cc1	i	i	24.6	i	i	i
O=C(NCCN1CCC(Cc2ccccc2)CC1)C1CCCN(S(=O)(=O)c2ccccc2[N+](=O)[O-])C1 (stereo not drawn)	nt	i	i	nt	nt	nt
Cc1ccc2c(c1)=C(c1sc(N(C)c3ccc(O)cc3)nc1O)C(=O)N=2	i	i	17.4	i	i	i
COC(=O)[C@]1(CNC(=O)C(C)(C)C)CC(=O)N(C)[C@@H]1c1ccccc1	nt	i	i	nt	nt	nt
O=[N+]([O-])c1ccc(O)c(/C=N/Nc2nc3ccccc3[nH]2)c1	i	i	18.9	i	i	i
CN(C)S(=O)(=O)c1cccc(C(=O)NC2CCSc3ccccc32)c1 (stereo not drawn)	i	i	24.5	i	i	i
Cc1cc([N+](=O)[O-])cc2c1NC(c1ccccn1)C1CC=CC21 (stereo not drawn)	i	i	i	i	i	nt
Cc1cc(S(=O)(=O)c2ccc([N+](=O)[O-])cn2)ccc1Br	i	i	23.7	i	i	i
SMILES	TCR-CD3 inh	ABHD4 inh	SIAE inh	HTRA1 inh	DAGLB inhibitor	SIAE confirm
CC1=NN(Cc2ccccc2)C(=O)C1C(c1ccncc1)C(C#N)C#N (stereo not drawn)	i	i	i	i	i	nt
CCCC(=O)N1CCC(O)(c2cccc(F)c2)CC1	i	i	49.1	i	i	i
COC(=O)[C@H]1C[C@@]2(N3CCCCC3)c3ccccc3N(C(=O)OC(C)(C)C)[C@H]2N1C(=O)OC(C)(C)C	nt	i	i	nt	nt	nt
COc1ccc(N2CCC(CNC(=S)Nc3c(C)cc(C)cc3C)C2)cc1 (stereo not drawn)	i	i	17.7	i	i	i
Cc1nc(SCC(N)=O)[nH]c(=O)c1C	nt	i	i	nt	nt	nt
COc1cc(/C=N/Nc2nc3ccccc3[nH]2)ccc1O	i	i	17.9	i	i	i
CCOC(=O)Cc1csc(N/N=C/c2cccc([N+](=O)[O-])c2)n1	i	i	i	i	i	nt
CC12CN3CCN(CC(C3)/C1=N/N=C/c1cccc([N+](=O)[O-])c1)C2	i	i	17.2	i	i	i
